Assay results published in ChEMBL document CHEMBL1123488, “Agents for the treatment of brain edema. 2. [(2,3,9,9a-Tetrahydro-3-oxo-9a-substituted-1H-fluoren-7-yl)oxy]+ ++alkanoi c acids and some of their analogues” (J Med Chem, 1986).
“And” between values parts separate entries of the source, which are not always exact repeats. Equal values may be shown once.

Experiments:
Felis catus [1] = species: Felis catus; assay: Compound was tested for inhibition of HCO3- dependent swelling of cat cerebrocortical slices at concentration of (10e-10) M; format: functional
How it was run: (§1)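 Cerebrocortical slices were weighed and incubated in Warburg flasks at 22 °C in medium of KCl 27, NaCl 100, glucose 10 and KH2PO4 1.2 mmol/L (27 mM K+ HEPES). HCO3- (5 mM) was added from the side arm for the final 40 min, and the compound was present throughout the 60 min. Swelling = (final − initial wet weight)/initial wet weight × 100. Two-tailed t-test versus 27 K + HCO3-.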

Felis catus [2] = species: Felis catus; assay: Compound was tested for inhibition of HCO3- dependent swelling of cat cerebrocortical slices at concentration of (10e-11) M; format: functional; how it was run: as §1
Felis catus [3] = species: Felis catus; assay: Compound was tested for inhibition of HCO3- dependent swelling of cat cerebrocortical slices at concentration of (10e-12) M; format: functional; how it was run: as §1
Felis catus [4] = species: Felis catus; assay: Compound was tested for inhibition of HCO3- dependent swelling of cat cerebrocortical slices at concentration of (10e-7) M; format: functional; how it was run: as §1
Felis catus [5] = species: Felis catus; assay: Compound was tested for inhibition of HCO3- dependent swelling of cat cerebrocortical slices at concentration of (10e-9) M; format: functional; how it was run: as §1
Felis catus [6] = species: Felis catus; assay: Compound was tested for inhibition of K+ ion uptake in cat cerebrocortical slices at concentration of (10e-7) M; format: functional
How it was run: (§2)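 Slices were incubated 60 min at 22 °C in 27 mM K+ medium with 5 mM HCO3- added for the last 40 min, with the compound present throughout. Slices were then filtered off, reweighed and homogenized (10% w/v) in 1 N perchloric acid. The supernatant was assayed for electrolytes, expressed as µmol/g initial wet weight. Two-tailed t-test versus 27 K + HCO3-.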

Felis catus [7] = species: Felis catus; assay: Compound was tested for inhibition of chloride ion uptake in cat cerebrocortical slices at concentration of (10e-10) M; format: functional; how it was run: as §2
Felis catus [8] = species: Felis catus; assay: Compound was tested for inhibition of chloride ion uptake in cat cerebrocortical slices at concentration of (10e-11) M; format: functional; how it was run: as §2
Felis catus [9] = species: Felis catus; assay: In vitro concentration required for 50% inhibition of swelling of cat cerebrocortical slices; format: functional; details: read-out: I50
How it was run: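 Cat cortical slices were weighed and incubated 60 min at 22 °C in 27 mM K+ medium, with HCO3- added for the last 40 min and inhibitor present throughout. Swelling = (final − initial wet weight)/initial wet weight × 100. The HCO3−-dependent increment was taken as the target. I50 is the molarity giving 50% inhibition, read from the concentration–response curve.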

Felis catus [10] = species: Felis catus; assay: Compound was tested for inhibition of sodium ion uptake in cat cerebrocortical slices at concentration of (10e-13) M; format: functional
Felis catus [11] = species: Felis catus; assay: Compound was tested for inhibition of K+ ion uptake in cat cerebrocortical slices at concentration of (10e-12) M; format: functional; how it was run: as §2
Felis catus [12] = species: Felis catus; assay: Compound was tested for inhibition of sodium ion uptake in cat cerebrocortical slices at concentration of (10e-12) M; format: functional
Cavia porcellus [13] = species: Cavia porcellus; assay: Compound was tested for inhibition of potassium ion uptake in guinea pig cerebrocortical slices at concentration of (10e-8) M; format: functional; how it was run: as §2
Cavia porcellus [14] = species: Cavia porcellus; assay: Compound was tested for inhibition of potassium ion uptake in guinea pig cerebrocortical slices at concentration of (10e-9) M; format: functional
Cavia porcellus [15] = species: Cavia porcellus; assay: Compound was tested for inhibition of sodium ion uptake in guinea pig cerebrocortical slices at concentration of (10e-11) M; format: functional
Cavia porcellus [16] = species: Cavia porcellus; assay: Compound was tested for inhibition of sodium ion uptake in guinea pig cerebrocortical slices at concentration of (10e-12) M; format: functional
Cavia porcellus [17] = species: Cavia porcellus; assay: Compound was tested for inhibition of sodium ion uptake in guinea pig cerebrocortical slices at concentration of (10e-8) M; format: functional
Cavia porcellus [18] = species: Cavia porcellus; assay: Compound was tested for inhibition of HCO3- dependent swelling of guinea pig cerebrocortical slices at concentration of (10e-6) M; format: functional; how it was run: as §1
Cavia porcellus [19] = species: Cavia porcellus; assay: Compound was tested for inhibition of HCO3- dependent swelling of guinea pig cerebrocortical slices at concentration of (10e-8) M; format: functional; how it was run: as §1
Cavia porcellus [20] = species: Cavia porcellus; assay: Compound was tested for inhibition of potassium ion uptake in guinea pig cerebrocortical slices at concentration of (10e-11) M; format: functional; how it was run: as §2
Cavia porcellus [21] = species: Cavia porcellus; assay: Compound was tested for inhibition of chloride ion uptake in guinea pig cerebrocortical slices at concentration of (10e-10) M; format: functional; how it was run: as §2
Cavia porcellus [22] = species: Cavia porcellus; assay: Compound was tested for inhibition of chloride ion uptake in guinea pig cerebrocortical slices at concentration of (10e-6) M; format: functional; how it was run: as §2
Cavia porcellus [23] = species: Cavia porcellus; assay: Compound was tested for inhibition of chloride ion uptake in guinea pig cerebrocortical slices at concentration of (10e-8) M; format: functional; how it was run: as §2
Rattus norvegicus [24] = species: Rattus norvegicus; assay: Compound was tested for inhibition of chloride ion uptake in rat cerebrocortical slices at concentration of (10e-4) M; format: functional; how it was run: as §2
Rattus norvegicus [25] = species: Rattus norvegicus; assay: Compound was tested for inhibition of chloride ion uptake in rat cerebrocortical slices at concentration of (10e-8) M; format: functional; how it was run: as §2
Rattus norvegicus [26] = species: Rattus norvegicus; assay: Compound was tested for inhibition of sodium ion uptake in rat cerebrocortical slices at concentration of (10e-3) M; format: functional
Rattus norvegicus [27] = species: Rattus norvegicus; assay: Compound was tested for inhibition of sodium ion uptake in rat cerebrocortical slices at concentration of (10e-4) M; format: functional
Rattus norvegicus [28] = assay: In vivo activity in the acceleration-deceleration head injury assay at dose of 10 mg/kg; format: functional
How it was run: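 Cat acceleration-deceleration head injury model. Drug given intravenously 20 min after the acceleration-deceleration event, before the hypoxemia period. Animals were matched in pairs by sex and run together; one was randomly assigned to drug, the other served as control. Deaths were counted over 24 h after trauma, excluding animals dying during the procedure or hypoxemia. Mortality was compared by χ² analysis.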

Rattus norvegicus [29] = species: Rattus norvegicus; assay: Compound was tested for inhibition of HCO3- dependent swelling of rat cerebrocortical slices at concentration of (10e-6) M; format: functional; how it was run: as §1
Rattus norvegicus [30] = species: Rattus norvegicus; assay: Compound was tested for inhibition of HCO3- dependent swelling of rat cerebrocortical slices at concentration of (10e-8) M; format: functional; how it was run: as §1
Felis catus [31] = assay: In vivo activity in the acceleration-deceleration head injury assay at dose of 5 mg/kg; 7/22
Felis catus [32] = assay: In vivo activity in the acceleration-deceleration head injury assay at dose of 1 mg/kg; 12/25
Felis catus [33] = assay: In vivo activity in the acceleration-deceleration head injury assay at dose of 1 mg/kg; 14/25
Felis catus [34] = assay: In vivo activity in the acceleration-deceleration head injury assay at dose of 10 mg/kg; 15/19
Felis catus [35] = assay: In vivo activity in the acceleration-deceleration head injury assay at dose of 2.5 mg/kg; 5/21
Felis catus [36] = assay: In vivo activity in the acceleration-deceleration head injury assay at dose of 2.5 mg/kg; 8-19

CCCC12CCC(=O)C=C1c1c(cc(OCC(=O)O)c(Cl)c1Cl)C2 (single isomer, unassigned; (+))
Swelling (Felis catus [1]): 19.5%
Swelling (Felis catus [2]): 19.1%
Swelling (Felis catus [3]): 21.3%
Swelling (Felis catus [4]): 20%
Swelling (Felis catus [5]): 18.3%
Activity (Felis catus [6]): 83.9
Activity (Felis catus [7]): 91.9
Activity (Felis catus [8]): 87.9
IC50 (Felis catus [9]): 0.02 nM
Activity (Felis catus [10]): 107.3
Activity (Felis catus [11]): 90.9
Activity (Felis catus [12]): 96.4
Activity (Cavia porcellus [13]): 90.8
Activity (Cavia porcellus [14]): 95.9
Activity (Cavia porcellus [15]): 103.4
Activity (Cavia porcellus [16]): 104.7
Activity (Cavia porcellus [17]): 108.6
Swelling (Cavia porcellus [18]): 26.8%
Swelling (Cavia porcellus [19]): 24.4%
Activity (Cavia porcellus [20]): 88.9
Activity (Cavia porcellus [21]): 101.4
Activity (Cavia porcellus [22]): 103.8
Activity (Cavia porcellus [23]): 103.8
Activity (Rattus norvegicus [24]): 92.3
Activity (Rattus norvegicus [25]): 101.4
Activity (Rattus norvegicus [26]): 132.4
Activity (Rattus norvegicus [27]): 112.1
Mortality (Rattus norvegicus [28]): 37.5% and 79%
Swelling (Rattus norvegicus [29]): 22.7%
Swelling (Rattus norvegicus [30]): 20.9%
Deaths (Felis catus [31]): 7
Deaths (Felis catus [32]): 12
Deaths (Felis catus [33]): 14
Deaths (Felis catus [34]): 15
Deaths (Felis catus [35]): 5
Deaths (Felis catus [36]): 8
